Positions of bridges follow the written chain, without caps; N, C: chain ends. Residues, ends and D or L forms follow the SMILES beside them.
Columns and labels:
[1] = target: Sodium channel protein type 5 subunit alpha (Homo sapiens, UniProt Q14524); experiment: Inhibition of human Nav1.5 expressed in HEK293 cells assessed as inward peak current by ion-works quattro patch clamp electrophysiology method; type: cell-based
Method in brief: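 Stable HEK293 line expressing human NaV1.5, recorded by population patch clamp on the IonWorks Quattro.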

[2] = target: Sodium channel protein type 9 subunit alpha (Homo sapiens, UniProt Q15858); experiment: Inhibition of human Nav1.7 expressed in HEK293 cells assessed as inward peak current by ion-works quattro patch clamp electrophysiology method; type: cell-based
Sodium channel protein type 9 subunit alpha, sequence (Q15858 whole entry): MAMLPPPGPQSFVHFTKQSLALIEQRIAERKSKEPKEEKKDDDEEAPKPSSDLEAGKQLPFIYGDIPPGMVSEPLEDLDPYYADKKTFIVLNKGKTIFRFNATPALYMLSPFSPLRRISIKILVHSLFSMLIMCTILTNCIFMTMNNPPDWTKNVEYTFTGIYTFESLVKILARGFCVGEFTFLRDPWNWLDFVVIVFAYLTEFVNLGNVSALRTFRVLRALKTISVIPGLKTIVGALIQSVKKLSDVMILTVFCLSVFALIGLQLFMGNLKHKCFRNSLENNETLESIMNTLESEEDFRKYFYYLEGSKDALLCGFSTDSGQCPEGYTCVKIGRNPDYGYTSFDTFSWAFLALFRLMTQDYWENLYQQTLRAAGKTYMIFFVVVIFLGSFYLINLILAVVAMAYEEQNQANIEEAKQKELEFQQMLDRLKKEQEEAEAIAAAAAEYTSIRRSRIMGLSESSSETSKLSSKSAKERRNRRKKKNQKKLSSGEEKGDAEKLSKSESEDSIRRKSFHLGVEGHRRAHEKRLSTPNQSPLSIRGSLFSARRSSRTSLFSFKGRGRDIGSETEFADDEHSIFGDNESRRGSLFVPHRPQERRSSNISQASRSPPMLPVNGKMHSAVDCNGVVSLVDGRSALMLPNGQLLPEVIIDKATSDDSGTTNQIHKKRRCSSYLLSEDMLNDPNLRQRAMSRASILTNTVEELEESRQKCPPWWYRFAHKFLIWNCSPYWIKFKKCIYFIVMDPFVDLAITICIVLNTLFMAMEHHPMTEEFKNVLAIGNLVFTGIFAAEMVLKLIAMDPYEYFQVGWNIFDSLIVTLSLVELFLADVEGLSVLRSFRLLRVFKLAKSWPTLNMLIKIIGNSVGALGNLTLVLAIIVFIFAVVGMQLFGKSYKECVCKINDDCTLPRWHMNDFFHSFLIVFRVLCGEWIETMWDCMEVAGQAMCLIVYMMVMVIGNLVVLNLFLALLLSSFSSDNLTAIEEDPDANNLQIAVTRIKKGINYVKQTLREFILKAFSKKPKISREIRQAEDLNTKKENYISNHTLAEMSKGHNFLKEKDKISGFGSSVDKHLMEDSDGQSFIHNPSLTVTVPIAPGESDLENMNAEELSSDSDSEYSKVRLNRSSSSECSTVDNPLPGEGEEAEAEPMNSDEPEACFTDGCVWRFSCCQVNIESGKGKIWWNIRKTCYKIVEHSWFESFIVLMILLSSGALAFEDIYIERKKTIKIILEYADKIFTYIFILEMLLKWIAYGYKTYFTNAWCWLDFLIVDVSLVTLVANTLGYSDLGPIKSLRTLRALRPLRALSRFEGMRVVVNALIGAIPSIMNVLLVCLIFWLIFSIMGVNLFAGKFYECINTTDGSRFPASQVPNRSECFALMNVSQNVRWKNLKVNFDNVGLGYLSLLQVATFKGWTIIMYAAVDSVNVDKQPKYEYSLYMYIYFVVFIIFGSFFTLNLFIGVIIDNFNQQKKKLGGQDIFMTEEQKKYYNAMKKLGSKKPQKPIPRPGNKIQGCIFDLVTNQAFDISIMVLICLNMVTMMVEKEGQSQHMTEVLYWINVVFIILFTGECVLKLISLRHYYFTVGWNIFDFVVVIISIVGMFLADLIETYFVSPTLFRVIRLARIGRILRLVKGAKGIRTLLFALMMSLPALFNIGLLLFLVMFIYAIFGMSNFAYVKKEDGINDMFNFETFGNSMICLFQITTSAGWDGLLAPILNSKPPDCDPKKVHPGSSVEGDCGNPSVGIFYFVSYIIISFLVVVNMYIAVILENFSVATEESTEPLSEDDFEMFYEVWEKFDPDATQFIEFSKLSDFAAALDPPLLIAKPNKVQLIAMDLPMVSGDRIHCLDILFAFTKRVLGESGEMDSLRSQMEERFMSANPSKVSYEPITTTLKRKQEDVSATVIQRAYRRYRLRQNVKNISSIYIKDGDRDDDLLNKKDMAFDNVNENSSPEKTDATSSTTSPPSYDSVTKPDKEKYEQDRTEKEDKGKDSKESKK

Sodium channel protein type 5 subunit alpha, sequence (Q14524 whole entry): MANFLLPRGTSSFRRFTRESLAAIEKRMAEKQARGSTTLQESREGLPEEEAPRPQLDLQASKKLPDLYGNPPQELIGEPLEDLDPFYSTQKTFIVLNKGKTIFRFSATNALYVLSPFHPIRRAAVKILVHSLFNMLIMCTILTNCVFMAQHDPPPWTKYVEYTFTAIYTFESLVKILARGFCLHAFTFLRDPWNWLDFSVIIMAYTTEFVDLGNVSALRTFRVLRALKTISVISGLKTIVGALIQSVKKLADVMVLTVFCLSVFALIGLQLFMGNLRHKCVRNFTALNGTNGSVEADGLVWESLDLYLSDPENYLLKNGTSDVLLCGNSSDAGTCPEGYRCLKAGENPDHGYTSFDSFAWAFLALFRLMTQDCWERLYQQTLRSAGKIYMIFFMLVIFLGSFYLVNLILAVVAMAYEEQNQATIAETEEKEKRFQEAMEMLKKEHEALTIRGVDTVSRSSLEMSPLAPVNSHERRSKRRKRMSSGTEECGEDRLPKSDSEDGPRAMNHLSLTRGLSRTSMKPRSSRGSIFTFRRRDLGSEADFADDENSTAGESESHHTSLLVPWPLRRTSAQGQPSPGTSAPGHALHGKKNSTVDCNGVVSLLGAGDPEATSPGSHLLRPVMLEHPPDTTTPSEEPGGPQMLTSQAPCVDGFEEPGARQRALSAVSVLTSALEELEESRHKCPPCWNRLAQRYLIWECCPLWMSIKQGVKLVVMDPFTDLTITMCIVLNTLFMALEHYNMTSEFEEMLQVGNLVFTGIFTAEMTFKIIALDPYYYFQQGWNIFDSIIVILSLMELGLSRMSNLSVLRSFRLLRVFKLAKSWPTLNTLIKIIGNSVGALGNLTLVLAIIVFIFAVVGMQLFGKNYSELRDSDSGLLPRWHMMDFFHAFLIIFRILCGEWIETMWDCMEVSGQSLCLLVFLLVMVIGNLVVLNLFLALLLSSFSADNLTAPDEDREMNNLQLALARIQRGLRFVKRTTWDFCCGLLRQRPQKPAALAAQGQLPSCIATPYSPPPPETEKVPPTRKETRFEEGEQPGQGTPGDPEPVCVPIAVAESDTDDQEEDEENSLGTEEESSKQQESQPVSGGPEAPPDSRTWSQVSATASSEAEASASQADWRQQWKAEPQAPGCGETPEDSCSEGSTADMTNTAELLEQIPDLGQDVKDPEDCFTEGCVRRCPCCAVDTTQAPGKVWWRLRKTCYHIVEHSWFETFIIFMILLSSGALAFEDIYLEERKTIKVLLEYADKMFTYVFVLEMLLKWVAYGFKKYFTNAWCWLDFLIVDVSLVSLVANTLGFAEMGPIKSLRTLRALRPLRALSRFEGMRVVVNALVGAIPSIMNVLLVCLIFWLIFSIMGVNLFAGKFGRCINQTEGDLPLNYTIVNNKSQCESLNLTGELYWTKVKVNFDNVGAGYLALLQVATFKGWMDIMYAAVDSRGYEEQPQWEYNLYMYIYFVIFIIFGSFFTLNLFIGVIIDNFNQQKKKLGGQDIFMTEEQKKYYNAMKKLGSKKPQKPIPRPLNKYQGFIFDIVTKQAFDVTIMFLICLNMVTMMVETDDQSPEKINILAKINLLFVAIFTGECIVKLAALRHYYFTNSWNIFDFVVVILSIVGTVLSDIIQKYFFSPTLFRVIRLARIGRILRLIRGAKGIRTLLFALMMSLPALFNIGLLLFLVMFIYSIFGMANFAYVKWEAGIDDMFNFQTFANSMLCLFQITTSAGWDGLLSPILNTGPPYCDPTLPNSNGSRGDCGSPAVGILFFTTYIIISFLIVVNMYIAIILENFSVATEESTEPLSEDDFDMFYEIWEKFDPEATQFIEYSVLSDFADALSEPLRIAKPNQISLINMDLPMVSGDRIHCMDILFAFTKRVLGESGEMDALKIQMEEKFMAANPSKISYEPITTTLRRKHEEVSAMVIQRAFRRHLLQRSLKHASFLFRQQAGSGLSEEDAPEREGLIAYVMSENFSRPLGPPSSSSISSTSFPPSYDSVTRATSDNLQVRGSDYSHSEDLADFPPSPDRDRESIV

| SMILES | IC50 [1] | IC50 [2] |
| --- | --- | --- |
| CC[C@H](C)[C@@H]1NC(=O)[C@@H]2CSSC[C@@H]3NC(=O)[C@H](C(C)C)NC(=O)[C@H](CC(C)C)NC(=O)[C@H](CC(N)=O)NC(=O)[C@@H]4CCCN4C(=O)[C@H](CCCNC(=N)N)NC(=O)[C@H](CSSC[C@H](NC(=O)[C@@H](N)Cc4c[nH]c5ccccc45)C(=O)N[C@@H](CC(C)C)C(=O)NCC(=O)N[C@@H](Cc4ccccc4)C(=O)N[C@@H](CCSC)C(=O)N[C@@H](CCCNC(=N)N)C(=O)N[C@@H](CCCCN)C(=O)N2)NC(=O)[C@H](CSSC[C@@H](C(=O)N[C@@H](CCCCN)C(=O)N[C@@H](Cc2ccc(O)cc2)C(=O)N[C@H](C(=O)N[C@@H](Cc2ccccc2)C(N)=O)C(C)C)NC(=O)[C@H](Cc2c[nH]c4ccccc24)NC(=O)[C@H](CCCCN)NC(=O)[C@H](Cc2cnc[nH]2)NC(=O)[C@H]([C@@H](C)O)NC(=O)[C@H](CCCNC(=N)N)NC(=O)[C@H](CO)NC3=O)NC(=O)[C@H](CCCCN)NC(=O)[C@H](CC(=O)O)NC(=O)[C@H](CC(N)=O)NC(=O)[C@H](CC(=O)O)NC(=O)[C@@H]2CCCN2C1=O (H-WCLGFMRKCIPDNDKCCRPNLVCSRTHKWCKYVF-NH2; disulfide 2-17, 9-23, 16-30) | > 5000 nM | 70 nM |
| CC[C@H](C)[C@@H]1NC(=O)[C@@H]2CSSC[C@@H]3NC(=O)[C@H](C(C)C)NC(=O)[C@H](CC(C)C)NC(=O)[C@H](CC(N)=O)NC(=O)[C@@H]4CCCN4C(=O)[C@H](CCCNC(=N)N)NC(=O)[C@H](CSSC[C@H](NC(=O)[C@@H](N)CC(=O)O)C(=O)N[C@@H](CC(C)C)C(=O)NCC(=O)N[C@@H](Cc4ccccc4)C(=O)N[C@@H](CCSC)C(=O)N[C@@H](CCCNC(=N)N)C(=O)N[C@@H](CCCCN)C(=O)N2)NC(=O)[C@H](CSSC[C@@H](C(=O)N[C@@H](CCCNC(=N)N)C(=O)N[C@@H](Cc2ccc(O)cc2)C(=O)N[C@H](C(=O)N[C@@H](Cc2ccccc2)C(N)=O)C(C)C)NC(=O)[C@H](Cc2c[nH]c4ccccc24)NC(=O)[C@H](CCCCN)NC(=O)[C@H](Cc2cnc[nH]2)NC(=O)[C@H]([C@@H](C)O)NC(=O)[C@H](CCCNC(=N)N)NC(=O)[C@H](CO)NC3=O)NC(=O)[C@H](CCCCN)NC(=O)[C@H](CC(=O)O)NC(=O)[C@H](CC(N)=O)NC(=O)[C@H](CC(=O)O)NC(=O)[C@@H]2CCCN2C1=O (H-DCLGFMRKCIPDNDKCCRPNLVCSRTHKWCRYVF-NH2; disulfide 2-17, 9-23, 16-30) | > 5000 nM | 950 nM |
| CC[C@H](C)[C@@H]1NC(=O)[C@@H]2CSSC[C@@H]3NC(=O)[C@H](C(C)C)NC(=O)[C@H](CC(C)C)NC(=O)[C@H](CC(N)=O)NC(=O)[C@@H]4CCCN4C(=O)[C@H](CCCNC(=N)N)NC(=O)[C@H](CSSC[C@H](NC(=O)[C@@H](N)CC(=O)O)C(=O)N[C@@H](CC(C)C)C(=O)NCC(=O)N[C@@H](Cc4ccccc4)C(=O)N[C@@H](CCSC)C(=O)N[C@@H](CCC(=O)O)C(=O)N[C@@H](CCCCN)C(=O)N2)NC(=O)[C@H](CSSC[C@@H](C(=O)N[C@@H](CCCCN)C(=O)N[C@@H](Cc2ccc(O)cc2)C(=O)N[C@H](C(=O)N[C@@H](Cc2ccccc2)C(N)=O)C(C)C)NC(=O)[C@H](Cc2c[nH]c4ccccc24)NC(=O)[C@H](CCCCN)NC(=O)[C@H](Cc2cnc[nH]2)NC(=O)[C@H]([C@@H](C)O)NC(=O)[C@H](CCCNC(=N)N)NC(=O)[C@H](CO)NC3=O)NC(=O)[C@H](CCCCN)NC(=O)[C@H](CC(=O)O)NC(=O)[C@H](CC(N)=O)NC(=O)[C@H](CC(=O)O)NC(=O)[C@@H]2CCCN2C1=O (H-DCLGFMEKCIPDNDKCCRPNLVCSRTHKWCKYVF-NH2; disulfide 2-17, 9-23, 16-30) | > 5000 nM | 860 nM |
| CC[C@H](C)[C@@H]1NC(=O)[C@@H]2CSSC[C@@H]3NC(=O)[C@H](C(C)C)NC(=O)[C@H](CC(C)C)NC(=O)[C@H](CC(N)=O)NC(=O)[C@@H]4CCCN4C(=O)[C@H](CCCNC(=N)N)NC(=O)[C@H](CSSC[C@H](NC(=O)[C@@H](N)CC(=O)O)C(=O)N[C@@H](CC(C)C)C(=O)NCC(=O)N[C@@H](Cc4ccccc4)C(=O)N[C@@H](CCSC)C(=O)N[C@@H](CCCNC(=N)N)C(=O)N[C@@H](CCCCN)C(=O)N2)NC(=O)[C@H](CSSC[C@@H](C(=O)N[C@@H](CCCCN)C(=O)N[C@@H](Cc2ccc(O)cc2)C(=O)N[C@H](C(=O)N[C@@H](CCCNC(=N)N)C(N)=O)C(C)C)NC(=O)[C@H](Cc2c[nH]c4ccccc24)NC(=O)[C@H](CCCCN)NC(=O)[C@H](Cc2cnc[nH]2)NC(=O)[C@H]([C@@H](C)O)NC(=O)[C@H](CCCNC(=N)N)NC(=O)[C@H](CO)NC3=O)NC(=O)[C@H](CCCCN)NC(=O)[C@H](CC(=O)O)NC(=O)[C@H](CC(N)=O)NC(=O)[C@H](CC(=O)O)NC(=O)[C@@H]2CCCN2C1=O (H-DCLGFMRKCIPDNDKCCRPNLVCSRTHKWCKYVR-NH2; disulfide 2-17, 9-23, 16-30) | > 5000 nM | 2350 nM |
| CC[C@H](C)[C@@H]1NC(=O)[C@@H]2CSSC[C@@H]3NC(=O)[C@H](C(C)C)NC(=O)[C@H](CC(C)C)NC(=O)[C@H](CC(N)=O)NC(=O)[C@@H]4CCCN4C(=O)[C@H](CCCNC(=N)N)NC(=O)[C@H](CSSC[C@H](NC(=O)[C@@H](N)CC(=O)O)C(=O)N[C@@H](CC(C)C)C(=O)NCC(=O)N[C@@H](Cc4ccccc4)C(=O)N[C@@H](CCSC)C(=O)N[C@@H](CCCNC(=N)N)C(=O)N[C@@H](CCCCN)C(=O)N2)NC(=O)[C@H](CSSC[C@@H](C(=O)N[C@@H](CCCCN)C(=O)N[C@@H](Cc2ccc(O)cc2)C(=O)N[C@H](C(=O)N[C@@H](Cc2ccccc2)C(N)=O)C(C)C)NC(=O)[C@H](Cc2c[nH]c4ccccc24)NC(=O)[C@H](CCCCN)NC(=O)[C@H](Cc2cnc[nH]2)NC(=O)[C@H](Cc2c[nH]c4ccccc24)NC(=O)[C@H](CCCNC(=N)N)NC(=O)[C@H](CO)NC3=O)NC(=O)[C@H](CCCCN)NC(=O)[C@H](CC(=O)O)NC(=O)[C@H](CC(N)=O)NC(=O)[C@H](CC(=O)O)NC(=O)[C@@H]2CCCN2C1=O (H-DCLGFMRKCIPDNDKCCRPNLVCSRWHKWCKYVF-NH2; disulfide 2-17, 9-23, 16-30) | 3600 nM | 50 nM |
| CC[C@H](C)[C@@H]1NC(=O)[C@@H]2CSSC[C@@H]3NC(=O)[C@H](C(C)C)NC(=O)[C@H](CC(C)C)NC(=O)[C@H](CC(N)=O)NC(=O)[C@@H]4CCCN4C(=O)[C@H](CCCNC(=N)N)NC(=O)[C@H](CSSC[C@H](NC(=O)[C@@H](N)CC(=O)O)C(=O)N[C@@H](CC(C)C)C(=O)NCC(=O)N[C@@H](Cc4ccccc4)C(=O)N[C@@H](CCSC)C(=O)N[C@@H](CCCNC(=N)N)C(=O)N[C@@H](CCCCN)C(=O)N2)NC(=O)[C@H](CSSC[C@@H](C(=O)N[C@@H](CCCCN)C(=O)N[C@@H](Cc2ccc(O)cc2)C(=O)N[C@@H](CCCCN)C(=O)N[C@@H](Cc2ccccc2)C(N)=O)NC(=O)[C@H](Cc2c[nH]c4ccccc24)NC(=O)[C@H](CCCCN)NC(=O)[C@H](Cc2cnc[nH]2)NC(=O)[C@H]([C@@H](C)O)NC(=O)[C@H](CCCNC(=N)N)NC(=O)[C@H](CO)NC3=O)NC(=O)[C@H](CCCCN)NC(=O)[C@H](CC(=O)O)NC(=O)[C@H](CC(N)=O)NC(=O)[C@H](CC(=O)O)NC(=O)[C@@H]2CCCN2C1=O (H-DCLGFMRKCIPDNDKCCRPNLVCSRTHKWCKYKF-NH2; disulfide 2-17, 9-23, 16-30) | > 5000 nM | 50 nM |

— ChEMBL document CHEMBL3797186, “Single Residue Substitutions That Confer Voltage-Gated Sodium Ion Channel Subtype Selectivity in the NaV1.7 Inhibitory Peptide GpTx-1” (J Med Chem, 2016)
